Assay results from PMC3962999 (The Biochemical journal, 2011).
Where a chain is given by its changes, count along the chain named.

Key:
[1] = target: T1, PBD1 (PPIP5K1) (Homo sapiens, UniProt Q6PFW1); test: SPR equilibrium binding to immobilized lipid vesicles, PBD1; details: SPR, in words
T1 sequence (Q6PFW1 382-917): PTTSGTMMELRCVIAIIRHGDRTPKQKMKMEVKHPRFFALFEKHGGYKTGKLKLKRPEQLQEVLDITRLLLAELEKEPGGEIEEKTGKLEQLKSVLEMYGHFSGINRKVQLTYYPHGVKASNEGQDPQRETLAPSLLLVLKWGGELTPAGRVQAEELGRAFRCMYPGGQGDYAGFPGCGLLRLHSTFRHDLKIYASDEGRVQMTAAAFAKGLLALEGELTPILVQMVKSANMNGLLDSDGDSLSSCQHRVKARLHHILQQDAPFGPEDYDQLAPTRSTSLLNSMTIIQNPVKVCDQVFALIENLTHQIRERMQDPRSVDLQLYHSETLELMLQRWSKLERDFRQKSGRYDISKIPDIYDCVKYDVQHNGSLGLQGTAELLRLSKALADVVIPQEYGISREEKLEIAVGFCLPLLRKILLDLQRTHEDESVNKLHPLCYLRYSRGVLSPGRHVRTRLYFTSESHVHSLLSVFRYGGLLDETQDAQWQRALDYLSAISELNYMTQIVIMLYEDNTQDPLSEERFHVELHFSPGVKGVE
Procedure, shortened: (§1)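 Large unilamellar vesicles (PtdCho/PtdE/test phosphoinositide 77:20:3) were captured on an L1 chip to 5000 RU. Signals were corrected against phosphoinositide-free vesicles. Kd came from nonlinear fitting of Req = Rmax/(1+Kd/C). Concentrations were: GRP-1 PH domain 2.5–125 nM; PBD1 on PtdIns(3,4,5)P₃ 5–150 nM; bisphosphate vesicles 75–1900 nM.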

[2] = target: T2, PBD1R417A (Homo sapiens, UniProt Q6PFW1, R417A); test: SPR equilibrium binding, PBD1 R417A mutant; details: results not shown
T2 sequence (Q6PFW1 382-917 R417A): T1 sequence (Q6PFW1 382-917) with R36A

[3] = target: T3, PBD2 (PPIP5K2) (Homo sapiens, UniProt O43314); test: SPR equilibrium binding to immobilized lipid vesicles, PBD2; details: SPR, in words
T3 sequence (O43314 371-901 isoform O43314-2): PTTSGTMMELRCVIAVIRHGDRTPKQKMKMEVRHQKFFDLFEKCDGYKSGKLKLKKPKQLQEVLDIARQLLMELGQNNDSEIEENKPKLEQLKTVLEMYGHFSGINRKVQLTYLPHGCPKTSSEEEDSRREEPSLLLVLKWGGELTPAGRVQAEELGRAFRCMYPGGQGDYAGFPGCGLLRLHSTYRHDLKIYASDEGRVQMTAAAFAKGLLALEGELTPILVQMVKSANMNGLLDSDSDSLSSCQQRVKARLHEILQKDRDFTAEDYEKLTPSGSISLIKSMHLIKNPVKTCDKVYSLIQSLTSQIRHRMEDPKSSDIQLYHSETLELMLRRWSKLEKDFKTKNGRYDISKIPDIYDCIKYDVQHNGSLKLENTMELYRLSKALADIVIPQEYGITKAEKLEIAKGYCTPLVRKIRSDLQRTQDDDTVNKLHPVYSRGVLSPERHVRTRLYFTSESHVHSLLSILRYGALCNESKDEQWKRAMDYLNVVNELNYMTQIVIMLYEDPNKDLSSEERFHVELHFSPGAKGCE
Procedure, shortened: as §1

binding to PBD1 [1]: significantly weaker ligands
binding to PBD1 R417A [2]: eliminated all detectable binding
binding to PBD2 [3]: relatively weakly
Substance: PtdIns(4,5)P2
